Results from ChEMBL document CHEMBL3351818, “Synthesis and biological evaluation of novel 3,4-diaryl-1,2,5-selenadiazol analogues of combretastatin A-4” (Eur J Med Chem, 2014).

What was measured:
Assay type in all cases: functional, cell-based
[1] = Antiproliferative activity against human SGC7901 cells after 72 hrs by MTT assay; settings: SGC-7901, 72 h
Outline: (§1)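 Cells were seeded at 1–3 × 10⁴/well, depending on growth rate, and grown 24 h. Triplicate wells were then exposed to agents for 72 h at 37 °C in 5% CO₂. IC50 is the concentration giving 50% absorbance reduction versus vehicle, averaged from ≥3 independent experiments. SGC-7901 and HT-1080 were cultured in RPMI-1640 with 10% FBS.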

[2] = Antiproliferative activity against human HT1080 cells after 72 hrs by MTT assay; settings: HT-1080, 72 h; outline: as §1
KB = assay: Antiproliferative activity against human KB cells after 72 hrs by MTT assay; outline: as §1

Row | SMILES | IC50 [1] [µM] | IC50 [2] [µM] | IC50 (KB) [µM]
1 | COc1ccc(-c2n[se]nc2-c2ccc3c(c2)OCO3)cc1N | > 30 | 13.5 | 1.87
2 | COc1cc(-c2n[se]nc2-c2ccc(O)c(Br)c2)cc(OC)c1OC | > 30 | 16.4 | 4.8
3 | COc1ccc(-c2n[se]nc2-c2ccc3c(c2)OCO3)cc1 | 8.28 | > 30 | 5.21
4 | COc1ccc(/C=C\c2cc(OC)c(OC)c(OC)c2)cc1O [COMBRETASTATIN A4] | 0.028 | 0.0076 | 0.013
5 | COc1cc(-c2n[se]nc2-c2cccc(OCc3ccccc3)c2)cc(OC)c1OC | > 30 | > 30 | 10.7
6 | CCOc1ccc(-c2n[se]nc2-c2cc(OC)c(OC)c(OC)c2)cc1 | 0.23 | 0.16 | 0.42
7 | COc1cc(-c2n[se]nc2-c2cccc(O)c2)cc(OC)c1OC | > 30 | 5.98 | > 30
8 | COc1ccc(-c2n[se]nc2-c2ccc3c(c2)OCO3)cc1[N+](=O)[O-] | > 30 | > 30 | > 30
9 | CCOc1ccc(-c2n[se]nc2-c2cc(OC)c(OC)c(OC)c2)cc1Br | 12.8 | 3.46 | 0.93
10 | COc1cc(-c2n[se]nc2-c2ccc(O)cc2)cc(OC)c1OC | > 30 | 15 | 15.8
11 | COc1ccc(-c2n[se]nc2-c2cc(OC)c(OC)c(OC)c2)cc1OCc1ccccc1 | > 30 | > 30 | > 30
